In brackets after ≈: the same amount, converted by molar mass. Activity calls are given as the source filed them. The calls are words filed in the database; no cut-off is given here.
Legend:
[1] = target: T1, Sodium channel protein type 1 subunit alpha (Homo sapiens, UniProt P35498); experiment: Inhibition of peak NaV1.1 (unknown origin) at 10 uM at 10 Hz frequency by manual patch clamp technique
In short: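 Whole-cell manual patch clamp at room temperature, with series resistance compensated 90%.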

[2] = system: Oryctolagus cuniculus; experiment: Cardioprotective activity in New Zealand rabbit model of LAD coronary artery occlusion-induced ischemia-reperfusion injury assessed as inhibition of ST segment elevation intravenously administered with compound for 30 mins followed by induction of ischemia for 15 mins and subsequent reperfusion for 15 mins by electrocardiographic analysis; format: functional
[3] = Inhibition of peak sodium current (unknown origin) by manual patch clamp method; design: species or system Homo sapiens
[4] = species on record: Oryctolagus cuniculus; experiment: Cardioprotective activity in New Zealand rabbit model of LAD coronary artery occlusion-induced ischemia-reperfusion injury assessed as inhibition of ST segment elevation at 12 uM for 30 mins followed by induction of ischemia for 15 mins and subsequent reperfusion for 15 mins by electrocardiographic analysis; format: functional; conditions: 1 h, time 60 min
[5] = species on record: Oryctolagus cuniculus; experiment: Cardioprotective activity in New Zealand rabbit heart assessed as reversal of ATX-II induced late sodium current increase in QT interval by electrocardiographic analysis; format: functional
[6] = species on record: Oryctolagus cuniculus; experiment: Cardioprotective activity in New Zealand White rabbit heart assessed as reversal of ATX-II induced late sodium current prolongation in change in duration of monophasic action potential at 90 percent repolarization by electrocardiographic analysis relative to control; format: functional, tissue-based
[7] = species on record: Oryctolagus cuniculus; experiment: Cardioprotective activity in rabbit assessed as decrease in chemically-induced Torsades des Pointes at 14 uM by electrocardiographic analysis; format: functional; design: scale not given: the % may be the effect or the level left
[8] = species on record: Homo sapiens; experiment: Inhibition of L-type calcium channel (unknown origin)
[9] = Volume of distribution at steady state in iv dosed Sprague-Dawley rat; format: ADME, organism-based; conditions: in vivo, read-out: Vdss
[10] = Inhibition of late sodium current channel (unknown origin) at 25 Hz frequency by whole cell patch clamp technique; conditions: Homo sapiens
[11] = Half-life in iv dosed cynomolgus monkey; format: ADME, organism-based, Macaca fascicularis; conditions: in vivo
[12] = species on record: Oryctolagus cuniculus; experiment: Cardioprotective activity in rabbit model of LAD coronary artery occlusion-induced ischemia-reperfusion injury assessed as inhibition of ST segment elevation by measuring maximum efficacy incubated with compound for 30 mins followed by induction of ischemia for 15 mins and subsequent reperfusion for 15 mins by electrocardiographic analysis relative to ranolazine; format: functional; conditions: 0.5 h
[13] = Oral bioavailability in cynomolgus monkey; format: ADME, organism-based, Macaca fascicularis; conditions: in vivo
[14] = target: T2, Sodium channel protein type 4 subunit alpha (Homo sapiens, UniProt P35499); experiment: Inhibition of NaV1.4 (unknown origin) at 10 Hz frequency by whole cell manual patch clamp technique
T2 sequence (P35499 whole entry): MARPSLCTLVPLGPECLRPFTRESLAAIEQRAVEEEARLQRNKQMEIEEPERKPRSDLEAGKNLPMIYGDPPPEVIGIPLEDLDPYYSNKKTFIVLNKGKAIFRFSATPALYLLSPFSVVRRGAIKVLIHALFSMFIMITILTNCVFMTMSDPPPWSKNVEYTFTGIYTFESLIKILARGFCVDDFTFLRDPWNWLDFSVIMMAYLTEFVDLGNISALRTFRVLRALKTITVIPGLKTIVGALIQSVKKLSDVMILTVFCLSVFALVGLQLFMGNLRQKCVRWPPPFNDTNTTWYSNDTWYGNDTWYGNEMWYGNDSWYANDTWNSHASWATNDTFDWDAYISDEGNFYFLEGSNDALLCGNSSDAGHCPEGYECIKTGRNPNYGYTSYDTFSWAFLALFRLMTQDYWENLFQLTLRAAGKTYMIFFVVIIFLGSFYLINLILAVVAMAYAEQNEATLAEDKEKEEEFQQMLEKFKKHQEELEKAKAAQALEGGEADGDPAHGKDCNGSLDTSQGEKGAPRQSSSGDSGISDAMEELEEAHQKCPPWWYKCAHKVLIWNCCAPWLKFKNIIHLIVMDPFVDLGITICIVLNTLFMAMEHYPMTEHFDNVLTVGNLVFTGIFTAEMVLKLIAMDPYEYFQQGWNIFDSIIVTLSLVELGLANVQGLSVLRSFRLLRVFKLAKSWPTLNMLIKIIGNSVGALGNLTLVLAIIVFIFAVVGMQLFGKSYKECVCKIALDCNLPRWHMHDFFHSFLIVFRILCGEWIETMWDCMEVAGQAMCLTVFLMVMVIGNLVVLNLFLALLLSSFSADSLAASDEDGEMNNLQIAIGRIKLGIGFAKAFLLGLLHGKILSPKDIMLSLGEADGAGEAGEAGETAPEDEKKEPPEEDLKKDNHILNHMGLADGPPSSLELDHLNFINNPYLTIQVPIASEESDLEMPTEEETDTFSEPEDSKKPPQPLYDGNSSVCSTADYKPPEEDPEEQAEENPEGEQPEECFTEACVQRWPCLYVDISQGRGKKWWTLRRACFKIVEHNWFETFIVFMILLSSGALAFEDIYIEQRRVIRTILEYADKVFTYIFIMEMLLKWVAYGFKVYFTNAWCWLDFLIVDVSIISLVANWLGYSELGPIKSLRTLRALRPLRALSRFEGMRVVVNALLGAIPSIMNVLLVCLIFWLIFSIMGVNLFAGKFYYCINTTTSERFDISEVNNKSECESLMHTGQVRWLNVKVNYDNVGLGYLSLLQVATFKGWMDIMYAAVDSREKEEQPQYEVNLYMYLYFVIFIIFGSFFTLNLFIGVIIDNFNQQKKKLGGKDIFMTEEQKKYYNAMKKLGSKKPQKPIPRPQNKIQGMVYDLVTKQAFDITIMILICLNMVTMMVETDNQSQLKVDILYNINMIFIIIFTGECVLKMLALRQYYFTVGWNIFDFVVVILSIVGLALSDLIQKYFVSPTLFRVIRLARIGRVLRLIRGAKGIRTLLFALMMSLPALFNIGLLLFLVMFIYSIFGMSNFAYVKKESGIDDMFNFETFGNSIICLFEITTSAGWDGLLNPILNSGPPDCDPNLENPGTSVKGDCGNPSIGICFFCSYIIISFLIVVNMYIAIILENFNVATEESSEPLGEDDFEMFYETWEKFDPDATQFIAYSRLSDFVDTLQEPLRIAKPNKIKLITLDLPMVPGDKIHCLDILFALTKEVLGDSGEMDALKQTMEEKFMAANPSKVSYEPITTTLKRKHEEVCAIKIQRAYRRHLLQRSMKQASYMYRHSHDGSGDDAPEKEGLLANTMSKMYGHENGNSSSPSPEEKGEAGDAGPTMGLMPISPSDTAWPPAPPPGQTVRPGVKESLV
In short: (§1)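 Whole-cell manual patch clamp on non-cardiac NaV1.x channels, run at room temperature. Series resistance was compensated 90% so the command potential was reached within microseconds.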

[15] = target: T2, Sodium channel protein type 4 subunit alpha; experiment: Inhibition of NaV1.4 (unknown origin) at 25 Hz frequency by whole cell manual patch clamp technique; in short: as §1
[16] = Half-life in iv dosed Sprague-Dawley rat; format: ADME, organism-based; conditions: in vivo
[17] = target: T3, Sodium channel protein type 3 subunit alpha (Homo sapiens, UniProt Q9NY46); experiment: Inhibition of NaV1.3 (unknown origin) at 10 Hz frequency by whole cell manual patch clamp technique; in short: as §1
[18] = Inhibition of ATX-II induced late sodium current (unknown origin) by manual patch clamp method; design: species or system Homo sapiens
[19] = Toxicity in New Zealand rabbit model of LAD coronary artery occlusion-induced ischemia-reperfusion injury assessed as effect on heart rate at 0.25 to 0.5 uM; design: species or system Oryctolagus cuniculus; conditions: in vivo, dose 0.25-0.5 µM
[20] = Intrinsic clearance in cynomolgus monkey hepatocytes; format: ADME, cell-based, Macaca fascicularis, Hepatocyte; conditions: read-out: CLH (converted)
[21] = target: T1, Sodium channel protein type 1 subunit alpha; experiment: Inhibition of NaV1.1 (unknown origin) at 10 Hz frequency by whole cell manual patch clamp technique; in short: as §1
[22] = Permeability of compound across apical to basolateral side in human Caco-2 cells; format: ADME, cell-based; conditions: read-out: permeability
[23] = species on record: Oryctolagus cuniculus; experiment: Cardioprotective activity in New Zealand rabbit model of LAD coronary artery occlusion-induced ischemia-reperfusion injury assessed as inhibition of ST segment elevation at 0.5 uM for 30 mins followed by induction of ischemia for 15 mins and subsequent reperfusion for 15 mins by electrocardiographic analysis; format: functional; design: scale not given: the % may be the effect or the level left; conditions: time 60 min, 1 h
[24] = target: NaV1.1 (Homo sapiens, UniProt P35498); experiment: Inhibition of NaV1.1 (unknown origin) expressed in cells assessed as inhibition of peak INa current at 10 uM at 25 Hz frequency by whole-cell patch clamp method relative to control; format: cell-based; conditions: cells expressing NaV1.1; in short: as §1
[25] = species on record: Oryctolagus cuniculus; experiment: Cardioprotective activity in rabbit assessed as decrease in chemically-induced Torsades des Pointes at 2.5 uM by electrocardiographic analysis; format: functional; design: scale not given: the % may be the effect or the level left
[26] = Metabolic stability in rat microsomes assessed as half life; format: ADME, Microsome
[27] = Clearance in iv dosed Beagle dog; format: ADME, organism-based, Canis lupus familiaris; conditions: in vivo
[28] = species on record: Oryctolagus cuniculus; experiment: Cardioprotective activity in rabbit model of left circumflex artery ligation-induced ischemia assessed as inhibition of VT-VF by electrocardiographic analysis; format: functional, organism-based
[29] = Metabolic stability in human microsomes assessed as half life; format: ADME, Microsome
[30] = Metabolic stability in dog microsomes assessed as half life; format: ADME, Canis lupus familiaris, Microsome
[31] = species on record: Oryctolagus cuniculus; experiment: Cardioprotective activity in New Zealand rabbit model of LAD coronary artery occlusion-induced ischemia-reperfusion injury assessed as inhibition of ST segment elevation at 0.25 uM for 30 mins followed by induction of ischemia for 15 mins and subsequent reperfusion for 15 mins by electrocardiographic analysis; format: functional; design: scale not given: the % may be the effect or the level left; conditions: time 60 min, 1 h
[32] = Intrinsic clearance in Sprague-dawley rat hepatocytes; format: ADME, cell-based, Hepatocyte; conditions: read-out: CLH (converted)
[33] = target: T4, Sodium channel protein type 8 subunit alpha (Homo sapiens, UniProt Q9UQD0); experiment: Inhibition of NaV1.6 (unknown origin) at 25 Hz frequency by whole cell manual patch clamp technique; in short: as §1
T4 sequence (Q9UQD0 whole entry, the tested form may be a part): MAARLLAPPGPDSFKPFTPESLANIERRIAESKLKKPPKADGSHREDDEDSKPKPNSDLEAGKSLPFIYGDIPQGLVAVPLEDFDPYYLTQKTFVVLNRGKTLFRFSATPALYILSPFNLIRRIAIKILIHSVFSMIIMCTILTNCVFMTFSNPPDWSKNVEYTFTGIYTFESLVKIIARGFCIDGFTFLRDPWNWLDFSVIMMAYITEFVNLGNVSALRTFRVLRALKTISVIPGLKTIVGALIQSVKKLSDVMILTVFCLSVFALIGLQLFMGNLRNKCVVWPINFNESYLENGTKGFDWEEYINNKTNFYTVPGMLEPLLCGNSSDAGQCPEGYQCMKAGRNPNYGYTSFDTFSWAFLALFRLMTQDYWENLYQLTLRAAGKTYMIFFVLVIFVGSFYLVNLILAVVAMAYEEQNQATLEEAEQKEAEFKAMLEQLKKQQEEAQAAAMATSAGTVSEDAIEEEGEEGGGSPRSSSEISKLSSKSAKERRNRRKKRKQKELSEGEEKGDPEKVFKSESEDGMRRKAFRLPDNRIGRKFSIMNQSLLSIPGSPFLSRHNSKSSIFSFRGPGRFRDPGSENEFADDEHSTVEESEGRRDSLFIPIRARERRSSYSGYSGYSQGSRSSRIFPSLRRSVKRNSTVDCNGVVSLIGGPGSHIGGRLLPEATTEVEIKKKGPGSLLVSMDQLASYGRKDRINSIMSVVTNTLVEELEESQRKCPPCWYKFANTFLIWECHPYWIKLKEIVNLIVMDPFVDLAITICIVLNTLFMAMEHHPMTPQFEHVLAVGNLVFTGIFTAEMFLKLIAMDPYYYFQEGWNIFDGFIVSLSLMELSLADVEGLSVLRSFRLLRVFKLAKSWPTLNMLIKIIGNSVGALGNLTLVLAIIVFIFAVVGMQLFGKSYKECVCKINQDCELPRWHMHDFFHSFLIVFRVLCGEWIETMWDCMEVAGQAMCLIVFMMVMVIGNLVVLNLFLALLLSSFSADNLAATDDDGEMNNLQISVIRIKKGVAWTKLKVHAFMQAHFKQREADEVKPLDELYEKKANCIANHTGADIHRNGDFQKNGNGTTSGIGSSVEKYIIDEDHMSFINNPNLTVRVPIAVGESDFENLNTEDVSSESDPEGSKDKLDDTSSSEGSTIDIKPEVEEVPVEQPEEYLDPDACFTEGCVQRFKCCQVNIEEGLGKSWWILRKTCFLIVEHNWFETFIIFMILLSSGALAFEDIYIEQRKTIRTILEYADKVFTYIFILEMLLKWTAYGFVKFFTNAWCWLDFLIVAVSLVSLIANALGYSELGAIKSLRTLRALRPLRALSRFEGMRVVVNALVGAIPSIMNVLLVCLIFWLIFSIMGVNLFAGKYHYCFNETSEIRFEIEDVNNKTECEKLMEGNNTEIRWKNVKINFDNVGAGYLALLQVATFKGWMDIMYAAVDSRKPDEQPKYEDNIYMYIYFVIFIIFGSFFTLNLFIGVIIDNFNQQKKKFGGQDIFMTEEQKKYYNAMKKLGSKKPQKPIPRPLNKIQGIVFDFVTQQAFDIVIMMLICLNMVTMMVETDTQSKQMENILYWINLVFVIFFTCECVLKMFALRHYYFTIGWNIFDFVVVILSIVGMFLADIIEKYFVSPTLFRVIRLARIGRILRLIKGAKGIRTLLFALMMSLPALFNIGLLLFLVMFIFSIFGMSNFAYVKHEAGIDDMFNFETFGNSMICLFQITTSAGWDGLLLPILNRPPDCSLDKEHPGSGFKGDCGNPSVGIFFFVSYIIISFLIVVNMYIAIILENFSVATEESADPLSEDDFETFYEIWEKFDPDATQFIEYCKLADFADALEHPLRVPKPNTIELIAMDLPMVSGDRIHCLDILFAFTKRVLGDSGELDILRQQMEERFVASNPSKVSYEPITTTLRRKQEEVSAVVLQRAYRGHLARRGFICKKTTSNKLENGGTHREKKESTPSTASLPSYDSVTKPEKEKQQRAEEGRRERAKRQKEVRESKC

[34] = Toxicity in New Zealand rabbit model of LAD coronary artery occlusion-induced ischemia-reperfusion injury assessed as effect on blood pressure at 0.25 to 0.5 uM; design: species or system Oryctolagus cuniculus; conditions: in vivo, dose 0.25-0.5 µM
[35] = Toxicity in New Zealand rabbit model of LAD coronary artery occlusion-induced ischemia-reperfusion injury assessed as effect on ECG interval at 0.25 to 0.5 uM; design: species or system Oryctolagus cuniculus; conditions: in vivo, dose 0.25-0.5 µM
[36] = Half-life in iv dosed Beagle dog; format: ADME, organism-based, Canis lupus familiaris; conditions: in vivo
[37] = species on record: Oryctolagus cuniculus; experiment: Cardioprotective activity in rabbit model of left circumflex artery ligation-induced ischemia assessed as inhibition of VT-VF at 2.5 uM; format: functional, organism-based
[38] = target: Sodium channel protein type 10 subunit alpha (Homo sapiens, UniProt Q9Y5Y9); experiment: Inhibition of NaV1.8 (unknown origin) at 10 Hz frequency by whole cell manual patch clamp technique; in short: as §1
[39] = Clearance in iv dosed cynomolgus monkey; format: ADME, organism-based, Macaca fascicularis; conditions: in vivo
[40] = Permeability of compound across basolateral to apical side in human Caco-2 cells; format: ADME, cell-based; conditions: read-out: permeability
[41] = Volume of distribution at steady state in iv dosed Beagle dog; format: ADME, organism-based, Canis lupus familiaris; conditions: in vivo, read-out: Vdss
[42] = target: T4, Sodium channel protein type 8 subunit alpha; experiment: Inhibition of NaV1.6 (unknown origin) at 10 Hz frequency by whole cell manual patch clamp technique; in short: as §1
[43] = Volume of distribution at steady state in iv dosed cynomolgus monkey; format: ADME, organism-based, Macaca fascicularis; conditions: in vivo, read-out: Vdss
[44] = Solubility of compound in water; format: physicochemical
[45] = Oral bioavailability in Beagle dog; format: ADME, organism-based, Canis lupus familiaris; conditions: in vivo
[46] = Intrinsic clearance in Beagle dog hepatocytes; format: ADME, cell-based, Canis lupus familiaris, Hepatocyte; conditions: read-out: CLH (converted)
[47] = species on record: Oryctolagus cuniculus; experiment: Cardioprotective activity in New Zealand White rabbit heart assessed as reversal of ATX-II induced late sodium current prolongation in change in duration of monophasic action potential at 90 percent repolarization at 1 uM by electrocardiographic analysis relative to control; format: functional
[48] = system: Oryctolagus cuniculus; experiment: Cardioprotective activity in rabbit model of left circumflex artery ligation-induced ischemia assessed as inhibition of VT-VF at 0.125 to 1.5 mg/kg by electrocardiographic analysis; format: functional, organism-based; conditions: dose 0.125-1.5 mg/kg
[49] = target: T3, Sodium channel protein type 3 subunit alpha; experiment: Inhibition of NaV1.3 (unknown origin) at 25 Hz frequency by whole cell manual patch clamp technique; in short: as §1
[50] = Toxicity in rat assessed as adverse event at > 10 uM; conditions: in vivo
In short: (§2)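 Single ascending dose studies, with CNS-related adverse events monitored.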

[51] = Oral bioavailability in Sprague-Dawley rat; format: ADME, organism-based; conditions: in vivo
[52] = species on record: Oryctolagus cuniculus; experiment: Cardioprotective activity in New Zealand rabbit model of LAD coronary artery occlusion-induced ischemia-reperfusion injury assessed as inhibition of ST segment elevation at 500 nM for 30 mins followed by induction of ischemia for 15 mins and subsequent reperfusion for 15 mins by electrocardiographic analysis; format: functional; conditions: 1 h, time 60 min
[53] = Toxicity in dog assessed as adverse event at > 10 uM; design: species or system Canis lupus familiaris; conditions: in vivo; in short: as §2
[54] = target: NaV1.5 (Homo sapiens, UniProt Q14524); experiment: Inhibition of human NaV1.5 expressed in HEK293 cells assessed as inhibition of peak sodium current measured at frequency 3 Hz at -20 mV resting membrane potential at 3 uM by electrophysiology assay relative to control; format: cell-based; conditions: HEK293 cells expressing human NaV1.5
[55] = Intrinsic clearance in human hepatocytes; format: ADME, cell-based, Hepatocyte; conditions: read-out: CLH
In short: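 Clearance measured in pooled human hepatocytes with tritium-labelled compound.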

[56] = Clearance in iv dosed Sprague-Dawley rat; format: ADME, organism-based; conditions: in vivo

COc1ccccc1OCC(O)CN1CCN(CC(=O)Nc2c(C)cccc2C)CC1 (stereo not drawn) [RANOLAZINE]
inhibition (INH) [1]: Not Active
EC50 [2]: 8 µM
IC50 [3]: 428 µM
inhibition in vivo at 12 µM [4]: 60%
Activity [5]: Active
IC50 [6]: 16 µM
Activity [7]: 60%
inhibition [8]: inactive

O=C1c2cc(-c3ccc(OC(F)(F)F)cc3)ccc2OCCN1Cc1ncccn1 [ELECLAZINE]
Vd [9]: 2.5 L/kg
IC50 [10]: 0.88 µM
half-life [11]: 5 h
Emax [12]: 93%
bioavailability [13]: 39%
IC50 [14]: 13 µM
IC50 [15]: 3.3 µM
half-life [16]: 13 h
IC50 [17]: 16 µM
IC50 [18]: 0.62 µM
Activity [19]: Non-Toxic
CLint scaled [20]: 6 mL/min/kg
inhibition (INH) [1]: Not Active
IC50 [21]: 96 µM
Papp A→B [22]: 34.6 ×10⁻⁶ cm/s
Activity [23]: 93%
inhibition at 10 µM [24]: 53%
Activity [25]: 100%
half-life [26]: 3.33 h
clearance [27]: 0.7 mL/min/kg
EC50 [28]: 1.7 µM
half-life [29]: 6.58 h
half-life [30]: 5.9 h
Activity [31]: 55%
CLint scaled [32]: 2.67 mL/min/kg
EC50 [2]: 0.19 µM
Activity ([2]; time 60.0 min): Dose-dependent effect
IC50 [33]: 4 µM
IC50 [3]: 51 µM
Activity [34]: Non-Toxic
Activity [35]: Non-Toxic
Activity [5]: Active
half-life [36]: 27.9 h
Activity [37]: Active
IC50 [38]: 18.8 µM
clearance [39]: 1.83 mL/min/kg
Papp B→A [40]: 29 ×10⁻⁶ cm/s
Vd [41]: 1.6 L/kg
IC50 [42]: 28 µM
Vd [43]: 1.5 L/kg
solubility [44]: 24 µM (≈ 9.97 µg/mL)
bioavailability [45]: 100%
IC50 [6]: 0.7 µM
CLint scaled [46]: 1 mL/min/kg
Activity [47]: 62%
Activity [48]: Active
IC50 [49]: 3.5 µM
Activity [50]: Toxic
bioavailability [51]: 91%
inhibition in vivo at 0.5 µM [52]: 93%
Activity [53]: Toxic
inhibition at 3 µM [54]: 24%
CLint scaled [55]: < 0.25 mL/min/kg
clearance [56]: 2.33 mL/min/kg
inhibition [8]: inactive
